Source: ChEMBL document CHEMBL4819011, “Structure-based discovery of 1H-indole-2-carboxamide derivatives as potent ASK1 inhibitors for potential treatment of ulcerative colitis” (Eur J Med Chem, 2021)
Calls of active or inactive are those of the source. The rule behind the calls is not given here.

Experiments:
Mus musculus [1] = experiment: Anti-ulcerative colitis activity against DSS-induced ulcerative colitis ICR mouse model assessed as recovery of body weight loss at 25 mg/kg, po qd measured after 7 days; format: functional, organism-based; settings: time 7.0 day
In short: (§1)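 Male ICR mice (18–22 g, 6–8 weeks) given 3% DSS (w/v) in drinking water for 7 days, water changed every two days. Dosed 25 mg/kg po once daily in CMC-Na aqueous vehicle during DSS exposure; vehicle-treated water and DSS groups served as controls, n = 6 per group. Body weight, stool consistency and rectal bleeding recorded daily. DAI is the mean of the weight-loss (0–4), stool (0–2) and blood (0–2) scores. Colon length measured at sacrifice. Mean ± SEM.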

[2] = Volume of distribution at steady state in Sprague-Dawley rat at 1 mg/kg, iv measured for 24 hrs by LC-MS/MS analysis; format: ADME, organism-based; settings: in vivo, read-out: Vdss
In short: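 Male SD rats, fasted 24 h, n = 3. Single iv dose of 1 mg/kg given as a solution in 10% DMAC + 10% (30% Solutol HS 15 in water) + 80% saline. Venous blood (about 150 µL) collected into heparin tubes at 0.083, 0.25, 0.5, 1, 2, 4, 8 and 24 h. Plasma protein-precipitated with ACN containing dexamethasone IS, analysed by LC-MS/MS. Parameters calculated in DAS 2.1.1; mean ± SD.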

[3] = molecular target: T1, Mitogen-activated protein kinase kinase kinase 5 (Mus musculus) (UniProt O35099); experiment: In vivo inhibition of ASK1 in DSS-induced ulcerative colitis ICR mouse model assessed as downregulation of phosphorylation of ASK1 in colon at 25 mg/kg, po qd measured after 7 days by western blot assay; format: functional, organism-based; settings: time 7.0 day
T1 sequence (whole entry): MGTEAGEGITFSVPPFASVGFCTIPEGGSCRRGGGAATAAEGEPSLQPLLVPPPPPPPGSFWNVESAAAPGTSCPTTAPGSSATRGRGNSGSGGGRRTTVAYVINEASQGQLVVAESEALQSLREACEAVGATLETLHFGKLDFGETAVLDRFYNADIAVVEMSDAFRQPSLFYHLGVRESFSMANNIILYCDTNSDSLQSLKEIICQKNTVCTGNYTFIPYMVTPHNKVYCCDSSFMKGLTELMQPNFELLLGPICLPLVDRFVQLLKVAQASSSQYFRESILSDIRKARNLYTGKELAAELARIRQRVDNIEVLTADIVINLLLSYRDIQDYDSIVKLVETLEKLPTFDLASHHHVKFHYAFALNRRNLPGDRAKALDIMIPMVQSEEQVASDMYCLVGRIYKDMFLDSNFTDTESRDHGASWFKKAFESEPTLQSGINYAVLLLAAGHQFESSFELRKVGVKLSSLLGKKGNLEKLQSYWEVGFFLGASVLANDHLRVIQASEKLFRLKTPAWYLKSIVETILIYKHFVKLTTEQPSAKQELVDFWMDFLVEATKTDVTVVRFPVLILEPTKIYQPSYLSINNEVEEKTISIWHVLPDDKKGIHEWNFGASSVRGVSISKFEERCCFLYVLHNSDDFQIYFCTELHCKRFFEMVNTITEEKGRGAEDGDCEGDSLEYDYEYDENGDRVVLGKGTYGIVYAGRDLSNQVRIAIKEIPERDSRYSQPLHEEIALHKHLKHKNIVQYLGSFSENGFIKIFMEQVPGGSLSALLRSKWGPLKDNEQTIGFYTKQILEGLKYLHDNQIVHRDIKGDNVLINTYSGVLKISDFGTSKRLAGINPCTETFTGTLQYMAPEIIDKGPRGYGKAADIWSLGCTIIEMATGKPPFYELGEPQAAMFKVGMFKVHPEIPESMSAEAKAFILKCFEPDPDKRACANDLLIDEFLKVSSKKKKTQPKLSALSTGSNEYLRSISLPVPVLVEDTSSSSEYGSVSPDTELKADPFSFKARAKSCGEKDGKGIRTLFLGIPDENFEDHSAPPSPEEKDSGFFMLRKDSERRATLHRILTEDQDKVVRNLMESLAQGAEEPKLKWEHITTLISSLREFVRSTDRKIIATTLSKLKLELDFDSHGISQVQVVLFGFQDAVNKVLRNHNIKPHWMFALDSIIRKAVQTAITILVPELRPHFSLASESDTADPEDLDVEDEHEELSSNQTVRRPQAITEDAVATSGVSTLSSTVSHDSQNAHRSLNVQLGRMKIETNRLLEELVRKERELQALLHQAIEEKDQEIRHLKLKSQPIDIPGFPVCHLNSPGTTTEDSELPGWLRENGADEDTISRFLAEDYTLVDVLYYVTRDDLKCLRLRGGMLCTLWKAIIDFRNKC
In short: (§2)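 Colons from ICR mice given 7 days of DSS plus 25 mg/kg po qd. Tissue homogenised in ice-cold RIPA buffer and protein quantified by BCA. Proteins separated by SDS-PAGE, transferred to PVDF and blocked in 5% BSA. Probed overnight at 4 °C for total and phospho ASK1, MKK3/6, MKK4/7, p38 and JNK, with GAPDH as loading control. Detected with HRP anti-rabbit secondary and ECL. Phosphorylated protein normalised to its unphosphorylated form.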

[4] = molecular target: T1, Mitogen-activated protein kinase kinase kinase 5 (Mus musculus); experiment: In vivo inhibition of ASK1 in DSS-induced ulcerative colitis ICR mouse model assessed as downregulation of phosphorylation of p38 in colon at 25 mg/kg, po qd measured after 7 days by western blot assay; format: functional, organism-based; settings: time 7.0 day; in short: as §2
Mus musculus [5] = experiment: Anti-inflammatory activity against DSS-induced ulcerative colitis ICR mouse model assessed as decrease of TNF-alpha level in colon at 25 mg/kg, po qd measured after 7 days by ELISA; format: functional, organism-based; settings: time 7.0 day
In short: (§3)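 Colon tissue collected from ICR mice after 7 days of 3% DSS drinking water plus 25 mg/kg po qd dosing. Tissue homogenised and centrifuged; IL-1β, IL-6 and TNF-α in the supernatant measured with mouse ELISA kits.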

[6] = molecular target: T1, Mitogen-activated protein kinase kinase kinase 5 (Mus musculus); experiment: In vivo inhibition of ASK1 in DSS-induced ulcerative colitis ICR mouse model assessed as downregulation of phosphorylation of MKK4/7 in colon at 25 mg/kg, po qd measured after 7 days by western blot assay; format: functional, organism-based; settings: time 7.0 day; in short: as §2
Mus musculus [7] = experiment: Anti-ulcerative colitis activity against DSS-induced ulcerative colitis ICR mouse model assessed as decrease of infiltration of inflammatory cells in colon at 25 mg/kg, po qd measured after 7 days by H and E staining method; format: functional, organism-based; settings: time 7.0 day
In short: (§4)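 ICR mice given 3% DSS in drinking water for 7 days with 25 mg/kg po qd in CMC-Na vehicle. At sacrifice, colons fixed in 4% formaldehyde, paraffin-embedded, sectioned at 4 µm and stained with hematoxylin and eosin. Histopathology examined by light microscopy.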

Mus musculus [8] = experiment: Anti-ulcerative colitis activity against DSS-induced ulcerative colitis ICR mouse model assessed as disease activity index score at 25 mg/kg, po qd measured after 7 days (reference value: 2.83 units); format: functional; settings: time 7 day; in short: as §1
[9] = Oral bioavailability in Sprague-Dawley rat at 5 mg/kg measured for 24 hrs by LC-MS/MS analysis; format: ADME, organism-based; settings: in vivo
[10] = molecular target: T1, Mitogen-activated protein kinase kinase kinase 5 (Mus musculus); experiment: In vivo inhibition of ASK1 in DSS-induced ulcerative colitis ICR mouse model assessed as downregulation of phosphorylation of JNK in colon at 25 mg/kg, po qd measured after 7 days by western blot assay; format: functional, organism-based; settings: time 7.0 day; in short: as §2
Mus musculus [11] = experiment: Anti-inflammatory activity against DSS-induced ulcerative colitis ICR mouse model assessed as decrease of IL-1 beta level in colon at 25 mg/kg, po qd measured after 7 days by ELISA; format: functional, organism-based; settings: time 7.0 day; in short: as §3
Mus musculus [12] = experiment: Anti-ulcerative colitis activity against DSS-induced ulcerative colitis ICR mouse model assessed as colon shortening at 25 mg/kg, po qd measured after 7 days (reference value: 26.7%); format: functional; settings: time 7 day; in short: as §1
Mus musculus [13] = experiment: Anti-inflammatory activity against DSS-induced ulcerative colitis ICR mouse model assessed as decrease of IL-6 level in colon at 25 mg/kg, po qd measured after 7 days by ELISA; format: functional, organism-based; settings: time 7.0 day; in short: as §3
[14] = molecular target: T1, Mitogen-activated protein kinase kinase kinase 5 (Mus musculus); experiment: In vivo inhibition of ASK1 in DSS-induced ulcerative colitis ICR mouse model assessed as downregulation of phosphorylation of MKK3/6 in colon at 25 mg/kg, po qd measured after 7 days by western blot assay; format: functional, organism-based; settings: time 7.0 day; in short: as §2
Mus musculus [15] = experiment: Anti-ulcerative colitis activity against DSS-induced ulcerative colitis ICR mouse model assessed as decrease of colonic tissue damage at 25 mg/kg, po qd measured after 7 days by H and E staining method; format: functional, organism-based; settings: time 7.0 day; in short: as §4

For `Cc1cc(F)c(C(=O)Nc2cccc(-c3nncn3C(C)C)n2)cc1-n1cnc(C2CC2)c1` [SELONSERTIB], the Activity (Mus musculus [1]) was “inactive”, the Vd [2] was 0.55 L/kg and the inhibition [3] was “Active”. The inhibition [4] was “Active”, the Activity (Mus musculus [5]) was “Active” and the inhibition [6] was “Active”. The Activity (Mus musculus [7]) was “Active”, the DAI score decrease (Mus musculus [8]) was 0.83 and the bioavailability [9] was 75%. The inhibition [10] was “Active”, the Activity (Mus musculus [11]) was “Active” and the Activity (Mus musculus [12]) was 23.4%. The Activity (Mus musculus [13]) was “Active”, the inhibition [14] was “Active” and the Activity (Mus musculus [15]) was “Active”.
